Values after ≈ are worked out from the molar mass of the structure shown. Values joined by “and” are separate entries in the source; they are usually repeats but may differ in a detail not shown here. Identical values can stand only once.
Legend:
[1] = target: T1, Thyroid hormone receptor beta (Homo sapiens, UniProt P10828); assay: Displacement of labeled SRC2-2 from human TRbeta expressed in BL21 (DE3) cells FP assay; assay type: cell-based
T1 sequence (P10828 whole entry): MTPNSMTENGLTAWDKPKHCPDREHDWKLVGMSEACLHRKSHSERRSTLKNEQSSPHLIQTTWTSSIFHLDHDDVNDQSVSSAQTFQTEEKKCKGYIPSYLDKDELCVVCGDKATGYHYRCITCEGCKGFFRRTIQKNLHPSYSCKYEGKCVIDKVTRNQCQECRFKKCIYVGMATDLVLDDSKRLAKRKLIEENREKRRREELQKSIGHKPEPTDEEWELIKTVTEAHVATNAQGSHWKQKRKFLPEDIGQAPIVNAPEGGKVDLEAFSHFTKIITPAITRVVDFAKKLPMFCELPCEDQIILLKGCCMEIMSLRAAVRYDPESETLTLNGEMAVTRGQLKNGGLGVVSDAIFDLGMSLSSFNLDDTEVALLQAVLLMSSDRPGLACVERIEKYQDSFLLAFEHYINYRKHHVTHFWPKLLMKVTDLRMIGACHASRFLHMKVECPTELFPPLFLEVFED
How it was run: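 Competitive fluorescence polarization. Assay liquid was PBS containing 5% DMSO. For TRβ, hTRβ1 LBD (His6, T209-D461) was expressed in BL21 (DE3).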

ARO = assay: Cytotoxicity against human ARO cells after 48 hrs by MTS assay; assay type: functional; conditions: read-out: LD50 (the source's name)
U2OS = assay: Cytotoxicity against human U2OS cells after 48 hrs by MTS assay; assay type: functional; conditions: read-out: LD50 (the source's name)
[2] = target: T2, Thyroid hormone receptor alpha (Homo sapiens, UniProt P10827); assay: Displacement of labeled SRC2-2 from human TRalpha by FP assay
T2 sequence (P10827 whole entry): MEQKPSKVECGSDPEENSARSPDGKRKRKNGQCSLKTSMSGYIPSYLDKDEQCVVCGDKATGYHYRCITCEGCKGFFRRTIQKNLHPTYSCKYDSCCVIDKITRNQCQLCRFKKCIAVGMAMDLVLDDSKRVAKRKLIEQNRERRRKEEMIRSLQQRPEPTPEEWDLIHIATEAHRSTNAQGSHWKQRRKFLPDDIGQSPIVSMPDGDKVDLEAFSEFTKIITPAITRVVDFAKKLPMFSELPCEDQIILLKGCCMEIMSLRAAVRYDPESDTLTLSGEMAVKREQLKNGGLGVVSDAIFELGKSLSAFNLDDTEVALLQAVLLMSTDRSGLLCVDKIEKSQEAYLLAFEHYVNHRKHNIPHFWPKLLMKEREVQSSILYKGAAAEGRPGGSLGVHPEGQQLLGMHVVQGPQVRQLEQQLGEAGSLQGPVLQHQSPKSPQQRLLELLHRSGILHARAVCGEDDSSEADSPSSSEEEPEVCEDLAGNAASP

physchem = conditions: PBS
[3] = Permeability across artificial membrane at pH 7.4 by PAMPA assay

SMILES	IC50 [1] [µM]	CC50 (ARO; Homo sapiens, ARO, 48 h) [µM]	CC50 (U2OS; Homo sapiens, U2OS, 48 h) [µM]	IC50 [2]	solubility (physchem) [µM]	Papp [3] [×10⁻⁶ cm/s]	permeability [3]	CC50 (ARO)	CC50 (U2OS) [µM]
C=CC(=O)c1ccc(CCCCC)cc1	33.9	20	22.7	60.9 µM					
CCCCCCc1ccc(C(=O)CCN(C)CCc2ccccc2)cc1	1.5	2.5	18.4	3.6 µM	15 (≈ 5.27 µg/mL)				
CCCCCCc1ccc(NC(=O)/C=C/c2ccccc2)cc1	> 100			> 100 µM					
C=C(CC(=O)Nc1ccc(CCCCCC)cc1)C(=O)O	> 100	183	124	> 100 µM	286 (≈ 82.8 µg/mL)	57			
CCCCCCc1ccc(NC(=O)/C=C\C(=O)O)cc1	20.3	> 200	148	17.5 µM	418 (≈ 115 µg/mL)				
CCCCCCc1ccc(C(=O)CCN(C)CCO)cc1	1.6	13.2	13.2	3 µM	97 (≈ 28.3 µg/mL)				
CCCCCCc1ccc(C(=O)CCN(C)C)cc1	4.3			[…]					
CCCCCCc1ccc(C(=O)CCN(C(C)C)C(C)C)cc1	2	15.4	20.7	4.1 µM	55 (≈ 17.5 µg/mL)				
CCCCCCc1ccc(C(=O)CCN2CCOCC2)cc1	2.7	7.2	20.8	4.1 µM	110 (≈ 33.4 µg/mL)		1210 10^-6 cm/s		
CCCCCCc1ccc(C(=O)CCN2CCC(C(=O)OC)CC2)cc1	3.9	8.2	19.7	6.3 µM	27 (≈ 9.71 µg/mL)	145			
CCCCCCc1ccc(C(=O)CCN(C)Cc2ccco2)cc1	12.1			22.6 µM					
CCCCCCc1ccc(C(=O)CCl)cc1	23.1			47.7 µM					
CCCCCCc1ccc(C(=O)CF)cc1	> 100	2.4	69	> 100 µM	95 (≈ 21.1 µg/mL)				
C=CC(=O)c1ccc(CCCCCCC)cc1	10.5	69.2	36.7	23 µM					
C=CC(=O)c1ccc(CCCCCCCC)cc1	11.4	111	50.5	21.4 µM					
C=CC(=O)Oc1ccc(CCCCC)cc1	55.8	21.2	36.5	> 100 µM					
C=CC(=O)Oc1ccccc1CCCCCC	8.2	14.6	19.4	39.1 µM					
C=CC(=O)c1ccc(CCCCCC)cc1			10.1	28.1 µM and 45.2 µM	36 (≈ 7.79 µg/mL)	38		4.5 µM and 29.5 µM	18.8

SMILES	IC50 [1] [µM]	CC50 (ARO; Homo sapiens, ARO, 48 h) [µM]	CC50 (U2OS; Homo sapiens, U2OS, 48 h) [µM]	IC50 [2]	solubility (physchem) [µM]	Papp [3] [×10⁻⁶ cm/s]	permeability [3]	CC50 (ARO)	CC50 (U2OS) [µM]
CCCCCCc1ccc(C(=O)/C=C\C(=O)O)cc1	17.7	5.5	57.4	19.2 µM	252 (≈ 65.6 µg/mL)	66			
C=C(C)C(=O)c1ccc(CCCCCCC)cc1	23.2	10.7	18.7	52.9 µM	37 (≈ 9.04 µg/mL)	43			
C=CC(=O)c1ccc(CC(C)(C)C)cc1	43.5	5.8	27.5	69.6 µM					
C/C=C(\C)C(=O)c1ccc(CCCCCCC)cc1	> 100	> 200	> 200	> 100 µM	36 (≈ 9.3 µg/mL)				
CCCCCCc1ccc(C(=O)CC)cc1	> 100			> 100 µM					
C=CC(=O)c1ccc(CCCC)cc1	66	9.9	25.6	71 µM					
CCCCCCc1ccc(NC(=O)CCC(=O)O)cc1	> 100			> 100 µM					
C=CC(=O)[C@H]1CC[C@H](CC(C)(C)C)CC1	69.1	92.8	50.2	75.6 µM					
C=CC(=O)Oc1ccc(CCC)cc1	61	4.8	121	> 100 µM					
CCCC(=O)Nc1cccc2c1CCCC2	69.8	54.7	101	85.3 µM					
CCCCCCc1ccc(C(=O)CCBr)cc1	3	40.1	17	4.2 µM	85 (≈ 25.3 µg/mL)				
CCCCCCc1ccc(C(=O)CCN(CCCC)CCCC)cc1	4.2	5.4	25.5	6.9 µM	152 (≈ 52.5 µg/mL)				
C/C=C/C(=O)c1ccc(CCCCCCC)cc1	7.6	1.4	11.6	18.9 µM	41 (≈ 10 µg/mL)	7			
CCCCCCCc1ccc(C(=O)C=C(C)C)cc1	> 100	> 200	> 200	> 100 µM	24 (≈ 6.2 µg/mL)				
CCCCCCc1ccc(C(=O)CCNCCC)cc1	15.2	107	160	25.8 µM	354 (≈ 97.5 µg/mL)	254			
CCCCCCc1ccc(C(=O)CCN(C2CCCCC2)C2CCCCC2)cc1	12.7			16.5 µM					
CCCCCCCc1ccc(C(=O)/C=C/c2ccccc2)cc1	> 100	> 200	57	> 100 µM	30 (≈ 9.19 µg/mL)				
